Measurements taken from ChEMBL document CHEMBL1130413, “Novel 3'-C/N-substituted 2',3'-beta-D-dideoxynucleosides as potential chemotherapeutic agents. 1. Thymidine derivatives: synthesis, structure, and broad spectrum antiviral properties” (J Med Chem, 1997).
Values after ≈ are worked out from the molar mass of the structure shown.

Legend:
E6SM [1] = experiment: 50% Minimum inhibitory concentration which is required to reduce cytopathogenicity induced by (Mc Intyre) strain of HSV-1 virus on human E6SM cells.; type: functional
In short: (§1)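 Confluent cell monolayers infected with 100 CCID50 virus and left 1 h for adsorption. Residual virus then removed and compound added at serial dilutions (400, 200, 100 ... µg/mL). Value is the concentration giving 50% reduction of CPE.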

E6SM [2] = experiment: 50% Minimum inhibitory concentration which is required to reduce cytopathogenicity induced by (KOS) strain of HSV-1 virus on human E6SM cells.; type: functional; in short: as §1
E6SM [3] = experiment: 50% Minimum inhibitory concentration which is required to reduce cytopathogenicity induced by (G) strain of HSV-2 virus on human E6SM cells.; type: functional; in short: as §1
CCRF-CEM [4] = experiment: 50% effective concentration of compound which is required to protect human CEM cells against HIV-1 induced giant cell formation.; type: functional, cell-based
In short: (§2)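 CEM cells at 250000–300000 cells/mL infected with HIV-1 (IIIB) or HIV-2 (ROD) at 100 CCID50/mL. Infected cells mixed with serial compound dilutions and incubated 4 days at 37 °C. Syncytium (giant cell) formation then scored. Values averaged over two independent experiments.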

MOLT-4 = experiment: EC50 is the cytotoxic concentration of compound required to reduce Molt4/C8 (human T-lymphocyte) cell viability by 50%.; type: functional, cell-based
In short: (§3)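 Human CEM or Molt-4 cells seeded at 7.5 × 10^5 cells/mL with varying compound concentrations. Incubated 3 days at 37 °C in humidified CO2. Viable cells counted with a Coulter counter. Value is the concentration reducing viable cell number by 50%.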

E6SM [5] = experiment: 50% Minimum inhibitory concentration which is required to reduce cytopathogenicity induced by TK-(B2006) strain of HSV-1 virus on human E6SM cells.; type: functional; in short: as §1
FM3A [6] = experiment: EC50 is the cytotoxic concentration of compound required to reduce FM3A (murine mammary carcinoma cells) cell viability by 50%.; type: functional, cell-based; conditions: Mus musculus
In short: (§4)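 Murine L1210 or FM3A-derived cells seeded at 5 × 10^5 cells/mL with varying compound concentrations. Incubated 2 days at 37 °C in humidified CO2. Viable cells counted with a Coulter counter. Value is the concentration reducing viable cell number by 50%.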

HEL [7] = experiment: 50% Minimum inhibitory concentration which is required to reduce cytopathogenicity induced by (KOS) strain of HSV-1 virus on human embryonic HEL cells.; type: functional; in short: as §1
CEM-TK(-) [8] = experiment: Cytotoxic concentration which is required to reduce CEM/TK- cell viability by 50%.; type: functional; conditions: Homo sapiens
HEL [9] = experiment: 50% Minimum inhibitory concentration which is required to reduce cytopathogenicity induced by (G) strain of HSV-2 virus on human embryonic HEL cells.; type: functional; in short: as §1
HEL [10] = experiment: 50% Minimum inhibitory concentration which is required to reduce cytopathogenicity induced by (Lyons) strain of HSV-2 virus on human embryonic HEL cells.; type: functional; in short: as §1
CCRF-CEM [11] = experiment: 50% effective concentration of compound which is required to protect human CEM cells against HIV-2 induced giant cell formation.; type: functional, cell-based; in short: as §2
CCRF-CEM [12] = experiment: Cytotoxic concentration which is required to reduce human CEM cell viability by 50%.; type: functional; in short: as §3
HEL [13] = experiment: 50% Minimum inhibitory concentration which is required to reduce cytopathogenicity induced by TK-(B2006) strain of HSV-1 virus on human embryonic HEL cells.; type: functional; in short: as §1
[14] = Selectivity index of HIV-1 and HIV-2 with respect to MT-4 cells; type: functional, MT4
In short: (§5)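 Selectivity index calculated as average CC50 divided by average EC50. Each average comes from two independent experiments, using HIV-1 (IIIB) and HIV-2 (ROD) in CEM or MT-4 cells.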

MT4 [15] = experiment: Cytotoxic concentration which is required to reduce human MT-4 cell viability by 50%.; type: functional
CEM-TK(-) [16] = experiment: 50% effective concentration of compound which is required to protect Thymidine kinase deficient human CEM (CEM/TK-) cells against HIV-2.; type: functional, cell-based
E6SM [17] = experiment: 50% Minimum inhibitory concentration which is required to reduce cytopathogenicity induced by (Lyons) strain of HSV-2 virus on human E6SM cells.; type: functional; in short: as §1
MT4 [18] = experiment: 50% effective concentration of compound which is required to protect human MT-4 cells against cytopathogenicity of HIV-1.; type: functional, cell-based
HEL [19] = experiment: 50% Minimum inhibitory concentration which is required to reduce cytopathogenicity induced by (Mc Intyre) strain of HSV-1 virus on human embryonic HEL cells.; type: functional; in short: as §1
[20] = Minimum cytotoxic concentration which causes microscopically detectable alteration of normal cell morphology after 2 days of incubation.; type: functional; conditions: 48 h
In short: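 Uninfected E6SM cells exposed to compound for 2 days. Minimum concentration giving a microscopically detectable change in normal cell morphology recorded.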

MT4 [21] = experiment: 50% effective concentration of compound which is required to protect human MT-4 cells against cytopathogenicity of HIV-2.; type: functional, cell-based
[22] = Selectivity index of HIV-1 and HIV-2 with respect to CEM cells; type: functional, CCRF-CEM; in short: as §5
E6SM [23] = experiment: 50% Minimum inhibitory concentration which is required to reduce cytopathogenicity induced by (196) strain of HSV-2 virus on human E6SM cells.; type: functional; in short: as §1
FM3A [24] = experiment: EC50 is the cytotoxic concentration of compound required to reduce FM3A/TK- HSV-1TK+ cell viability by 50%.; type: functional, cell-based; conditions: Mus musculus; in short: as §4
L1210 = experiment: EC50 is the cytotoxic concentration of compound required to reduce L1210 (murine leukemia cells) cell viability by 50%.; type: functional, cell-based; conditions: Mus musculus; in short: as §4
FM3A [25] = experiment: EC50 is the cytotoxic concentration of compound required to reduce FM3A/TK- (Thymidine kinase deficient murine mammary carcinoma cells) cell viability by 50%.; type: functional, cell-based; conditions: Mus musculus; in short: as §4
E6SM [26] = experiment: 50% Minimum inhibitory concentration which is required to reduce cytopathogenicity induced by (F) strain of HSV-1 virus on human E6SM cells.; type: functional; in short: as §1
HepG2 = experiment: 50% Effective concentration of compound required for inhibiting intracellular viral replicative intermediate DNA in HBV-transfected 2.2.15 cell line.; type: functional, cell-based; conditions: Homo sapiens
In short: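 2.2.15 cells (HBV-transfected, Hep-G2-derived) in DMEM with 4% FBS and 0.5 mM glutamine; drug exposure 9 days, medium changed every 3 days. Total intracellular DNA extracted and Southern-blotted with a 32P-labelled full-length HBV probe. Replicative intermediate DNA in treated cells compared with untreated 2.2.15 cells; Hep-G2 as negative control.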

HEL [27] = experiment: 50% Minimum inhibitory concentration which is required to reduce cytopathogenicity induced by (OKA) strain of Varicella Zoster virus on human embryonic HEL cells.; type: functional
HeLa = experiment: 50% Minimum inhibitory concentration which is required to reduce cytopathogenicity induced by Vesicular Stomatitis virus (VSV) in Hela cells.; type: functional; conditions: Homo sapiens; in short: as §1

SMILES	MIC (E6SM [1]) [µg/mL]	MIC (E6SM [2]) [µg/mL]	MIC (E6SM [3]) [µg/mL]	EC50 (CCRF-CEM [4]) [µg/mL]	EC50 (MOLT-4) [µg/mL]	MIC (E6SM [5]) [µg/mL]	EC50 (FM3A [6]) [µg/mL]	CC50 (CEM-TK(-) [8]) [µg/mL]	EC50 (CCRF-CEM [11]) [µg/mL]	CC50 (CCRF-CEM [12]) [µg/mL]	Selectivity index [14]	CC50 (MT4 [15]) [µg/mL]	EC50 (CEM-TK(-) [16]) [µg/mL]	MIC (E6SM [17]) [µg/mL]	EC50 (MT4 [18]) [µg/mL]	MCC [20] [µg/mL]	EC50 (MT4 [21]) [µg/mL]	Selectivity index [22]	MIC (E6SM [23]) [µg/mL]	EC50 (FM3A [24]) [µg/mL]	other results
Cc1cn(C2CC([N+](=O)[O-])C(CO)O2)c(=O)[nH]c1=O (stereo not given)	> 200	> 200	> 200	> 100	70 (≈ 258 µM)	> 200	> 200	> 200	100 (≈ 369 µM)	168 (≈ 619 µM)	79	93 (≈ 343 µM)	> 100	> 200	1 (≈ 3.69 µM)	> 200	2.2 (≈ 8.11 µM)	>1.7	> 200	> 200	MIC (HEL [7]): 5 µg/mL (≈ 18.4 µM); MIC (HEL [9]): 20 µg/mL (≈ 73.7 µM); MIC (HEL [10]): 25 µg/mL (≈ 92.2 µM); MIC (HEL [13]): > 50 µg/mL; MIC (HEL [19]): 20 µg/mL (≈ 73.7 µM); EC50 (L1210): 58 µg/mL (≈ 214 µM); EC50 (FM3A [25]): > 200 µg/mL; MIC (E6SM [26]): > 200 µg/mL
CO/N=C1/C[C@H](n2cc(C)c(=O)[nH]c2=O)O[C@@H]1CO.CO/N=C1\C[C@H](n2cc(C)c(=O)[nH]c2=O)O[C@@H]1CO	> 200	> 200	> 200	26	> 200	> 200	> 200	> 200	27	> 200	64	182	> 100	> 200	3.3	> 200	4.6	8	> 200	> 200	MIC (HEL [7]): 50 µg/mL; MIC (HEL [9]): > 50 µg/mL; MIC (HEL [10]): 35 µg/mL; MIC (HEL [13]): > 50 µg/mL; MIC (HEL [19]): > 50 µg/mL; EC50 (L1210): 112 µg/mL; EC50 (FM3A [25]): > 200 µg/mL; MIC (E6SM [26]): > 200 µg/mL
Cc1cn(C2C/C(=N\O)C(CO)O2)c(=O)[nH]c1=O (stereo not given)	1.3 (≈ 5.09 µM)	0.4 (≈ 1.57 µM)	0.7 (≈ 2.74 µM)	0.4 (≈ 1.57 µM)	1.2 (≈ 4.7 µM)	> 200	> 200	> 100	0.35 (≈ 1.37 µM)	9.9 (≈ 38.8 µM)	88	1.6 (≈ 6.27 µM)	20 (≈ 78.4 µM)	1.4 (≈ 5.49 µM)	0.025 (≈ 0.098 µM)	> 400	0.03 (≈ 0.118 µM)	28	11 (≈ 43.1 µM)	> 200	EC50 (HepG2): 0.25 µg/mL (≈ 0.98 µM); MIC (HEL [7]): 1.4 µg/mL (≈ 5.49 µM); MIC (HEL [9]): 0.5 µg/mL (≈ 1.96 µM); MIC (HEL [10]): 0.31 µg/mL (≈ 1.21 µM); MIC (HEL [27]): 20 µg/mL (≈ 78.4 µM); MIC (HeLa): 135 µg/mL (≈ 529 µM); MIC (HEL [13]): > 50 µg/mL; MIC (HEL [19]): 0.85 µg/mL (≈ 3.33 µM); EC50 (L1210): 1.1 µg/mL (≈ 4.31 µM); EC50 (FM3A [25]): > 200 µg/mL; MIC (E6SM [26]): 0.5 µg/mL (≈ 1.96 µM)
Cc1cn(C2C/C(=[N+](/[O-])O)C(CO)O2)c(=O)[nH]c1=O (stereo not given)	35 (≈ 129 µM)	35 (≈ 129 µM)	> 200	13 (≈ 47.9 µM)	17 (≈ 62.7 µM)	> 200	> 200	> 200	10 (≈ 36.9 µM)	247 (≈ 911 µM)	102	91 (≈ 336 µM)	> 100	> 200	0.86 (≈ 3.17 µM)	> 200	1.2 (≈ 4.42 µM)	25	> 200	> 200	EC50 (L1210): 25 µg/mL (≈ 92.2 µM); EC50 (FM3A [25]): > 200 µg/mL; MIC (E6SM [26]): 9 µg/mL (≈ 33.2 µM)
